Experiment [1] deals with Staphylococcus aureus. Description: Antibacterial activity against Staphylococcus aureus ATCC 25923 assessed as inhibition of visible bacterial growth incubated for 18 to 20 hrs by CLSI method. The experiment is classed as functional. As to conditions: time 18-20 hrs. The essentials:
(§1)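 CLSI broth microdilution. Strains grown aerobically overnight on tryptic soy agar at 37 °C, adjusted to 0.5 McFarland and diluted in cation-adjusted Mueller–Hinton broth to about 5×10^5 CFU/mL. Compounds and control drugs serially diluted across the plate. Incubated aerobically at 37 °C for 18-20 h. MIC is the lowest concentration with no visible growth.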

The subject of experiment [2] is Staphylococcus aureus. Nature of the experiment: Antibacterial activity against methicillin-resistant Staphylococcus aureus ATCC 33592 assessed as inhibition of visible bacterial growth incubated for 18 to 20 hrs by CLSI method. Format: functional. Conditions: time 18-20 hrs. The essentials: as §1

Values after ≈ are worked out from the molar mass of the structure shown.

One may read the MIC as the least concentration at which growth counts as inhibited. In the case of `O=C(Nc1nnc(-c2cccs2)o1)c1ccc(C(F)(F)F)cn1`, the MIC in the experiment with Staphylococcus aureus [1] was determined as 64 µg/mL (≈ 188 µM); in the experiment on Staphylococcus aureus [2], 32 µg/mL (≈ 94 µM).
`CSc1ccc(C(=O)Nc2nnc(-c3cccs3)o2)cc1`: the MIC in the experiment with Staphylococcus aureus [1] and with Staphylococcus aureus [2] was 4 µg/mL (≈ 12.6 µM) throughout.
On to `O=C(Nc1nnc(-c2cccs2)o1)c1cccc(C(F)(F)F)n1`, for which the MIC in the experiment with Staphylococcus aureus [1] and in the experiment with Staphylococcus aureus [2] was 16 µg/mL (≈ 47 µM) in each case.
In the case of `O=C(Nc1nnc(-c2cccs2)o1)c1ccc(C(F)(F)F)cc1`, the MIC with Staphylococcus aureus [1] and in the experiment on Staphylococcus aureus [2] was 2 µg/mL (≈ 5.89 µM) throughout.
For the compound `O=C(Nc1nnc(-c2cccs2)o1)c1ccc(OC(F)F)cc1`, the MIC in the experiment with Staphylococcus aureus [1] and in the experiment on Staphylococcus aureus [2] was 32 µg/mL (≈ 94.9 µM) in each case.
On to `O=C(Nc1nnc(-c2cccs2)o1)c1ccc(C(F)(F)F)s1`, for which the MIC in the experiment with Staphylococcus aureus [1] amounted to 4 µg/mL (≈ 11.6 µM); in the experiment on Staphylococcus aureus [2] it was 2 µg/mL (≈ 5.79 µM).

(Values after ChEMBL document CHEMBL4715682, “Potent trifluoromethoxy, trifluoromethylsulfonyl, trifluoromethylthio and pentafluorosulfanyl containing (1,3,4-oxadiazol-2-yl)benzamides against drug-resistant Gram-positive bacteria” (RSC Med Chem, 2020).)
